Measurements: ChEMBL document CHEMBL1821590, “Novel dihydropyrimidines and its pyrazole derivatives: synthesis and pharmacological screening” (Eur J Med Chem, 2011)
≈ marks a conversion by molar mass, not a printed value.

Tests used:
Assay type in all cases: functional
[1] = system: Candida albicans; experiment: Antimicrobial activity against Candida albicans at 50 ug/ml by paper disc method; settings: read-out: IZ
Procedure, shortened: (§1)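 Paper disc method against A. niger and C. albicans, with compounds at 25, 50 and 100 µg/mL. Amphotericin-B as standard.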

[2] = system: Aspergillus niger; experiment: Antimicrobial activity against Aspergillus niger at 100 ug/ml by paper disc method; settings: read-out: IZ; procedure, shortened: as §1
[3] = system: Bacillus subtilis; experiment: Antimicrobial activity against Bacillus subtilis at 100 ug/ml by agar plate diffusion technique; settings: read-out: IZ
Procedure, shortened: (§2)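 Agar plate diffusion against E. coli, P. aeruginosa, S. aureus and B. subtilis, with compounds at 25, 50 and 100 µg/mL. Streptomycin as standard.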

[4] = system: Staphylococcus aureus; experiment: Antimicrobial activity against Staphylococcus aureus at 100 ug/ml by agar plate diffusion technique; settings: read-out: IZ; procedure, shortened: as §2
[5] = Antioxidant activity assessed as inhibition of lipid peroxidation using egg lecithin liposomes incubated for 1 hr
Procedure, shortened: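 Egg lecithin (3 mg/mL, phosphate buffer pH 7.4) sonicated 10 min to form liposomes. Sample or ascorbic acid (12.5–100 µg/mL) added. Peroxidation induced with FeCl3 and L-ascorbic acid, 1 h at 37 °C. Stopped with HCl/TCA/TBA/BHA, boiled 15 min, centrifuged, supernatant read at 532 nm. Triplicate. % inhibition vs control. IC50 derived.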

[6] = system: Escherichia coli; experiment: Antimicrobial activity against Escherichia coli at 100 ug/ml by agar plate diffusion technique; settings: read-out: IZ; procedure, shortened: as §2
[7] = system: Pseudomonas aeruginosa; experiment: Antimicrobial activity against Pseudomonas aeruginosa at 100 ug/ml by agar plate diffusion technique; settings: read-out: IZ; procedure, shortened: as §2
[8] = system: Candida albicans; experiment: Antimicrobial activity against Candida albicans at 100 ug/ml by paper disc method; settings: read-out: IZ; procedure, shortened: as §1
[9] = system: Pseudomonas aeruginosa; experiment: Antimicrobial activity against Pseudomonas aeruginosa at 50 ug/ml by agar plate diffusion technique; settings: read-out: IZ; procedure, shortened: as §2
[10] = system: Metaphire posthuma; experiment: Anthelmintic activity against Pheretima posthuma assessed as time taken for complete parasite paralysis at 0.2% w/v
Procedure, shortened: (§3)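 Earthworms (Pheretima posthuma) exposed to test solutions at 0.1, 0.2 and 0.5% w/v; time in minutes to complete paralysis (worms motionless) recorded. Albendazole as standard. Mean of three determinations ± S.D.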

[11] = Antioxidant activity assessed as nitric oxide radical scavenging activity after 150 mins
Procedure, shortened: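 10 mM sodium nitroprusside (4 mL), PBS pH 7.4 (1 mL) and sample or ascorbic acid in DMSO (1 mL, 12.5–100 µg/mL), incubated 150 min at 25 °C. Nitrite detected with sulphanilic acid (5 min) then naphthylethylenediamine (30 min, diffused light). Read at […]. Triplicate. % inhibition = [1 − (Vt/Vc)] × 100. IC50 derived from it.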

[12] = system: Escherichia coli; experiment: Antimicrobial activity against Escherichia coli at 50 ug/ml by agar plate diffusion technique; settings: read-out: IZ; procedure, shortened: as §2
[13] = system: Metaphire posthuma; experiment: Anthelmintic activity against Pheretima posthuma assessed as time taken for parasite death at 0.2% w/v
Procedure, shortened: (§4)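 Earthworms (Pheretima posthuma, spelled Perituma posthuma in text) exposed to test compounds at 0.1, 0.2 and 0.5% w/v. Albendazole served as standard, with an untreated control. Paralysis was recorded as the time until worms became motionless, then time to death was recorded, in minutes. Each value is the mean of three determinations with S.D.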

[14] = system: Staphylococcus aureus; experiment: Antimicrobial activity against Staphylococcus aureus at 25 ug/ml by agar plate diffusion technique; settings: read-out: IZ; procedure, shortened: as §2
[15] = system: Bacillus subtilis; experiment: Antimicrobial activity against Bacillus subtilis at 25 ug/ml by agar plate diffusion technique; settings: read-out: IZ; procedure, shortened: as §2
[16] = system: Metaphire posthuma; experiment: Anthelmintic activity against Pheretima posthuma assessed as time taken for parasite death at 0.5% w/v; procedure, shortened: as §4
[17] = Antioxidant activity assessed as hydrogen peroxide scavenging activity after 10 mins
Procedure, shortened: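 H2O2 (20 mM) in PBS pH 7.4. 1 mL of sample or ascorbic acid in methanol (12.5–100 µg/mL) added to 2 mL H2O2 solution. A230 read after 10 min. % inhibition = [1 − (Vt/Vc)] × 100. Triplicate, averaged. IC50 derived from % inhibition across concentrations.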

[18] = system: Bacillus subtilis; experiment: Antimicrobial activity against Bacillus subtilis at 50 ug/ml by agar plate diffusion technique; settings: read-out: IZ; procedure, shortened: as §2
[19] = system: Aspergillus niger; experiment: Antimicrobial activity against Aspergillus niger at 25 ug/ml by paper disc method; settings: read-out: IZ; procedure, shortened: as §1
[20] = Antiinflammatory activity assessed as inhibition of albumin denaturation at 100 ug/ml by UV-visible spectrophotometry
Procedure, shortened: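 Compounds dissolved in minimal DMF, diluted in PBS pH 7.4 (final DMF <2.5%). 1 mL test solution (100 µg/mL) plus 1 mL 1% albumin in PBS, 15 min at 27 ± 1 °C, then heated 10 min at 60 ± 1 °C. After cooling, turbidity read at 660 nm. % inhibition = [(Vt/Vc) − 1] × 100 against a no-drug control. Triplicate, averaged. Diclofenac standard.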

[21] = Antioxidant activity assessed as potassium ferricyanide ion reducing power after 20 mins
Procedure, shortened: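 Oyaizu method. Samples or ascorbic acid in DMF (12.5–100 µg/mL) mixed with 0.2 M phosphate buffer pH 6.6 and 1% potassium ferricyanide, 20 min at 50 °C. 10% TCA added, centrifuged. Supernatant mixed with water and 0.1% FeCl3, read at 700 nm. % = [(Vt/Vc) − 1] × 100. IC50 derived.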

[22] = system: Metaphire posthuma; experiment: Anthelmintic activity against Pheretima posthuma assessed as time taken for complete parasite paralysis at 0.5% w/v; procedure, shortened: as §3
[23] = system: Metaphire posthuma; experiment: Anthelmintic activity against Pheretima posthuma assessed as time taken for complete parasite paralysis at 0.1% w/v; procedure, shortened: as §3
[24] = system: Escherichia coli; experiment: Antimicrobial activity against Escherichia coli at 25 ug/ml by agar plate diffusion technique; settings: read-out: IZ; procedure, shortened: as §2
[25] = system: Candida albicans; experiment: Antimicrobial activity against Candida albicans at 25 ug/ml by paper disc method; settings: read-out: IZ; procedure, shortened: as §1
[26] = system: Metaphire posthuma; experiment: Anthelmintic activity against Pheretima posthuma assessed as time taken for parasite death at 0.1% w/v; procedure, shortened: as §4
[27] = system: Pseudomonas aeruginosa; experiment: Antimicrobial activity against Pseudomonas aeruginosa at 25 ug/ml by agar plate diffusion technique; settings: read-out: IZ; procedure, shortened: as §2
[28] = system: Staphylococcus aureus; experiment: Antimicrobial activity against Staphylococcus aureus at 50 ug/ml by agar plate diffusion technique; settings: read-out: IZ; procedure, shortened: as §2
[29] = system: Aspergillus niger; experiment: Antimicrobial activity against Aspergillus niger at 50 ug/ml by paper disc method; settings: read-out: IZ; procedure, shortened: as §1

Row | SMILES | zone of inhibition at 50 µg/mL [1] [mm] | zone of inhibition at 100 µg/mL [2] [mm] | zone of inhibition at 100 µg/mL [3] [mm] | zone of inhibition at 100 µg/mL [4] [mm] | IC50 [5] [µg/mL] | zone of inhibition at 100 µg/mL [6] [mm] | zone of inhibition at 100 µg/mL [7] [mm] | zone of inhibition at 100 µg/mL [8] [mm] | zone of inhibition at 50 µg/mL [9] [mm] | Time [10] [min] | IC50 [11] [µg/mL] | zone of inhibition at 50 µg/mL [12] [mm] | Time [13] [min] | zone of inhibition at 25 µg/mL [14] [mm] | zone of inhibition at 25 µg/mL [15] [mm] | Time [16] [min] | IC50 [17] [µg/mL] | zone of inhibition at 50 µg/mL [18] [mm] | zone of inhibition at 25 µg/mL [19] [mm] | inhibition [20] [%] | further results
1 | CCOC(=O)c1cnn(-c2nc(-c3ccc(N(C)C)cc3)c(C#N)c(=O)n2C)c1N | 13.7 | 18.3 | 20.9 | 16.5 | 111 (≈ 272 µM) | 14 | 16.7 | 17.7 | 11.9 | 46.58 | 115 (≈ 282 µM) | 10.2 | 57.55 | 10.1 | 11.2 | 58.72 | 119 (≈ 292 µM) | 14.8 | 10.2 | 20.4 | IC50 [21]: 98 µg/mL (≈ 241 µM); Time [22]: 42.87 min; Time [23]: 41.45 min; zone of inhibition at 25 µg/mL [24]: 11.1 mm; zone of inhibition at 25 µg/mL [25]: 10.4 mm; Time [26]: 49.79 min; zone of inhibition at 25 µg/mL [27]: 8.29 mm; zone of inhibition at 50 µg/mL [28]: 13.5 mm; zone of inhibition at 50 µg/mL [29]: 12.2 mm
2 | CCOC(=O)c1cnn(-c2nc(-c3ccccc3F)c(C#N)c(=O)n2C)c1N | 15.2 | 21.2 | 28 | 26.7 | 94 (≈ 246 µM) | 27.5 | 26.2 | 21.2 | 16.1 | 68.48 | 87 (≈ 228 µM) | 22.3 | 80.74 | 15.8 | 14.8 | 60.77 | 86 (≈ 225 µM) | 19.3 | 11.9 | 48.9 | IC50 [21]: 69 µg/mL (≈ 180 µM); Time [22]: 48.38 min; Time [23]: 70.67 min; zone of inhibition at 25 µg/mL [24]: 15.1 mm; zone of inhibition at 25 µg/mL [25]: 12 mm; Time [26]: 88.45 min; zone of inhibition at 25 µg/mL [27]: 12.7 mm; zone of inhibition at 50 µg/mL [28]: 20.8 mm; zone of inhibition at 50 µg/mL [29]: 14.1 mm
3 | COc1ccc(-c2nc(SC)n(C)c(=O)c2C#N)cc1 | 11.2 | 18 | 19.1 | 14.8 | 53 (≈ 184 µM) | 8.79 | 9.17 | 19.8 | 8.84 | 46.56 | 73 (≈ 254 µM) | 7.19 | 72.67 | 8.76 | 11.7 | 62.21 | 48 (≈ 167 µM) | 13.1 | 11.6 | 21.3 | IC50 [21]: 58 µg/mL (≈ 202 µM); Time [22]: 42.65 min; Time [23]: 54.56 min; zone of inhibition at 25 µg/mL [24]: 5.08 mm; zone of inhibition at 25 µg/mL [25]: 9.33 mm; Time [26]: 78.22 min; zone of inhibition at 25 µg/mL [27]: 6.19 mm; zone of inhibition at 50 µg/mL [28]: 12.8 mm; zone of inhibition at 50 µg/mL [29]: 12 mm
